Statin myotox sup: suppression of simvastatin myotoxicity; C2C12 myotubes + simvastatin, ATP luminescence, 48 h; scaled: DMSO 0, geranylgeraniol control 100; rescue of ATP level, % at 7.49 µM; actives 0.78% (n = 330,000); AID 602340;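 active = mean ATP rescue above about 67%, or every replicate alone reaching that limit, limit read from the data, passing the limit was not always enough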;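 note: myotubes were challenged with 10 µM simvastatin during compound exposure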
ERAP1 HTS inh: inhibitors of human ERAP1 aminopeptidase; Q9NZ08; recombinant ERAP1, Leu-AMC fluorescence, 60 min; inhibition, % at 10.7 µM; actives 0.15% (n = 340,000);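 active = mean replicate inhibition of at least 30%, or all replicates individually reaching that 30% level; inactive = mean below 30% and not every replicate reaching it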;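 note: 0% = neutral control wells and 100% = L-leucinethiol positive control wells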
S100A4 MyoIIA: S100A4-myosin IIA interaction inhibition; actives 0.14% (n = 360,000); S100A4/TAMRA-MyoIIA peptide fluorescence polarization; inhibition, % at 10.7 µM; AID 652163;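 active = mean inhibition of at least 70% across replicates, with every replicate also reaching that level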
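Compound dosing: one dose per compound; test system: human S100A4 monomer with TAMRA-labelled myosin IIA peptide; probe or stimulus: TAMRA-labelled myosin IIA heavy-chain peptide probe, 5 nM; medium: HEPES buffer with Ca2+, pH 7.2; schedule: 5 min incubation before reading; benchmarks: neutral control DMSO, positive control TFP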
Rtt109 HAT inh: blocks Candida albicans Rtt109/Vps75 acetyltransferase activity. purified Rtt109/Vps75, ThioGlo CoA-SH fluorescence, 4 h. inhibition, % at 34.9 µM. actives 0.16% (n = 330,000);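 active = inhibition of at least 50% in every replicate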
Target sequence (Q5AAJ8 whole entry, looked up): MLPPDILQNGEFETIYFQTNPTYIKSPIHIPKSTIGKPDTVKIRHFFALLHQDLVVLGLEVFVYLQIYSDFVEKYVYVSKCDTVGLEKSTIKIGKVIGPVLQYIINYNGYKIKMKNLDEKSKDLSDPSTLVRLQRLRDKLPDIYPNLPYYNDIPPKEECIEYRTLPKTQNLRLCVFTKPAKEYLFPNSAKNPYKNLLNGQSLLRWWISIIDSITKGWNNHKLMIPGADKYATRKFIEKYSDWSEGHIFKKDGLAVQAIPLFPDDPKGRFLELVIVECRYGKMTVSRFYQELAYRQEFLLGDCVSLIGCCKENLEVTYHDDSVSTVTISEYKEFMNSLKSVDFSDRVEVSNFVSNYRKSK
PGC1a acetyl inh: modulators of PGC1a acetylation. U2OS PGC1a acetylation, AlphaScreen anti-acetyl-lysine; with virally co-expressed GCN5 acetyltransferase. inhibition, % at 15.6 µM. actives 0.17% (n = 350,000). AID 651687;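 active = every replicate shows inhibition of at least 40%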;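 note: 0% = neutral control wells and 100% = positive control wells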
The depositor's hits bear a star. Compounds with a hit are over-represented: about 0.98% of the library has one in this group of screens.

How did COc1cccc(S(=O)(=O)N(C)C[C@@H]2Oc3ncccc3C(=O)N([C@H](C)CO)C[C@@H]2C)c1 do in these assays?
Statin myotox sup: -5; ERAP1 HTS inh: 46*; S100A4 MyoIIA: 10; PGC1a acetyl inh: 11

What do the screens show for `C[C@@H]1CN([C@@H](C)CO)C(=O)Cc2cc(N(C)C)ccc2O[C@H]1CN(C)Cc1ccc(C(F)(F)F)cc1`?
Statin myotox sup: 97*; ERAP1 HTS inh: 0; S100A4 MyoIIA: 9; PGC1a acetyl inh: -11

How did CCCCn1c(O)c(/C=C2\C=Nc3ccccc32)c(=O)[nH]c1=O do in these assays?
Statin myotox sup: 15; ERAP1 HTS inh: 2; S100A4 MyoIIA: 81*; Rtt109 HAT inh: -1; PGC1a acetyl inh: 0

How did O=C(CN1CCOCC1)N[C@H]1CC[C@H](CCn2cc(C3CCCC3)nn2)O[C@H]1CO do in these assays?
ERAP1 HTS inh: 1; S100A4 MyoIIA: -1; PGC1a acetyl inh: 5

How did CCCNS(=O)(=O)c1ccc(OCC(=O)OC)cc1 do in these assays?
Statin myotox sup: 130*; Rtt109 HAT inh: 11; PGC1a acetyl inh: -3

What do the screens show for `COc1cc(-c2noc(-c3ccccc3C(=O)NCc3ccco3)n2)cc(OC)c1OC`?
Statin myotox sup: 100*; Rtt109 HAT inh: 5; PGC1a acetyl inh: -10

How did O=C(Nc1cccc(-c2nc3cccnc3s2)c1)c1cccnc1Cl do in these assays?
Statin myotox sup: -19; S100A4 MyoIIA: -6; Rtt109 HAT inh: 60*; PGC1a acetyl inh: -6

Results for Cc1ccc(S(=O)(=O)NCc2ccccc2)cc1C(=O)NCC1CCCO1 (stereo not drawn) ?
ERAP1 HTS inh: 0; S100A4 MyoIIA: active; Rtt109 HAT inh: -4

How did COc1ccc(S(=O)(=O)Nc2ccc3c(c2)C(=O)N([C@@H](C)CO)C[C@@H](C)[C@@H](CN(C)C(=O)Nc2ccc(C(F)(F)F)cc2)O3)cc1 do in these assays?
ERAP1 HTS inh: -1; S100A4 MyoIIA: -6; PGC1a acetyl inh: 23

What do the screens show for `CC1CC(OCC(O)CN2CCOCC2)CC(C)(C)C1` (stereo not drawn)?
Statin myotox sup: -7; ERAP1 HTS inh: -1; S100A4 MyoIIA: 1; Rtt109 HAT inh: 0; PGC1a acetyl inh: 3

Results for Cc1nc(SCc2c(F)cccc2Cl)n[nH]1 ?
Statin myotox sup: -29; Rtt109 HAT inh: 0; PGC1a acetyl inh: 4

Results for CN(C)C(=O)C[C@@H]1CC[C@H]2[C@@H](COC[C@@H](O)CN2CC2CCCCC2)O1 ?
Statin myotox sup: -1; ERAP1 HTS inh: 0; S100A4 MyoIIA: 12; PGC1a acetyl inh: 2

How did O=c1c(O[C@@H]2O[C@H](CO)C(O)C2O)c(-c2ccc(O)c(O)c2)oc2cc(O)cc(O)c12 (stereo partly drawn) do in these assays?
Rtt109 HAT inh: -1; PGC1a acetyl inh: 11

How did CCc1ccc(C(O)(CC(C)C)C(CN2CCOCC2)c2ccccc2)cc1 (stereo not drawn) do in these assays?
Statin myotox sup: 106*; ERAP1 HTS inh: -2; S100A4 MyoIIA: -1; Rtt109 HAT inh: 1; PGC1a acetyl inh: -29

Results for CC(OC(=O)c1ccccc1NS(=O)(=O)c1cccc(N)c1)C(=O)N(C)Cc1ccccc1 (stereo not drawn) ?
Statin myotox sup: 86*; ERAP1 HTS inh: 6; S100A4 MyoIIA: -14; Rtt109 HAT inh: -13; PGC1a acetyl inh: 9

How did S=c1sc2c(Cl)ncnc2n1-c1ccccc1 do in these assays?
Statin myotox sup: 3; ERAP1 HTS inh: 14; S100A4 MyoIIA: 1; Rtt109 HAT inh: -2; PGC1a acetyl inh: 64*

What do the screens show for `CC(C)NC(=O)N(C)C[C@H]1Oc2ccc(NC(=O)Cc3ccccc3)cc2C(=O)N([C@@H](C)CO)C[C@@H]1C`?
Statin myotox sup: -7; ERAP1 HTS inh: 1; S100A4 MyoIIA: 0; PGC1a acetyl inh: 1

How did CCCCc1nn2c(N)c(/C=C3\C=Nc4ccccc43)c(=O)nc2s1 do in these assays?
Rtt109 HAT inh: 1

Screening results deposited in PubChem BioAssay by Broad Institute.
